Bioassay records from PubChem BioAssay.
ARNT TACC3 PPI – ARNT/TACC3 interaction disruption; Q9Y6A5; AlphaScreen His-ARNT PAS-B/GST-TACC3 binding, luminescence; TACC3 fragment carries E629A point mutation; inhibition, % at 9.99 µM; actives 0.66% (n = 390,000);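 active = mean inhibition of replicates at least 50% and at least half of replicates each reaching 50%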;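 note: 0% = complete ARNT plus TACC3 wells and 100% = ARNT alone without TACC3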
FN deposition inh – fibronectin deposition inhibition | AID 743247 | inhibition, % at 12.6 µM | AH1F fibroblasts, Alexa488-fibronectin deposition fluorescence, overnight | actives 0.086% (n = 350,000);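 active = mean inhibition across replicates of 30% or more, regardless of how many single replicates reach that level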;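 note: positive control wells lacked labelled fibronectin entirely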
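Assay system: AH1F fibroblast monolayer, labelled fibronectin deposition. Amount: 10000 cells per well. Also added: labelled fibronectin 24 nM. Compound: single-point pinned compound. Incubation: cell attachment 1 h, compound and FN exposure overnight. Detection: fluorescence after three HBSS washes, excitation 485 nm, emission 525 nm. Read-out: inhibition of fibronectin deposition signal.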
ERp5 inh – ERp5 (human) disulfide isomerase inhibition. Q15084. ERp5 insulin aggregation, absorbance 650 nm, 90 min. inhibition, % at 9.99 µM. actives 0.05% (n = 350,000);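 active = mean replicate inhibition above about 25%, with every replicate also reaching it, limit read from the data, passing the limit was not always enough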
AF4-AF9 inh – MLL-AF4/AF9 protein interaction inhibition; actives 0.47% (n = 350,000); AlphaScreen, biotin-AF4 peptide binding to FLAG-AF9; P42568; inhibition, % at 10 µM;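 active = every replicate reaching a set inhibition limit, whatever the replicate mean, cut at about 25% in these data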;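 note: 0% = plate neutral control median and 100% = total signal loss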
Target sequence (P42568 whole entry, looked up): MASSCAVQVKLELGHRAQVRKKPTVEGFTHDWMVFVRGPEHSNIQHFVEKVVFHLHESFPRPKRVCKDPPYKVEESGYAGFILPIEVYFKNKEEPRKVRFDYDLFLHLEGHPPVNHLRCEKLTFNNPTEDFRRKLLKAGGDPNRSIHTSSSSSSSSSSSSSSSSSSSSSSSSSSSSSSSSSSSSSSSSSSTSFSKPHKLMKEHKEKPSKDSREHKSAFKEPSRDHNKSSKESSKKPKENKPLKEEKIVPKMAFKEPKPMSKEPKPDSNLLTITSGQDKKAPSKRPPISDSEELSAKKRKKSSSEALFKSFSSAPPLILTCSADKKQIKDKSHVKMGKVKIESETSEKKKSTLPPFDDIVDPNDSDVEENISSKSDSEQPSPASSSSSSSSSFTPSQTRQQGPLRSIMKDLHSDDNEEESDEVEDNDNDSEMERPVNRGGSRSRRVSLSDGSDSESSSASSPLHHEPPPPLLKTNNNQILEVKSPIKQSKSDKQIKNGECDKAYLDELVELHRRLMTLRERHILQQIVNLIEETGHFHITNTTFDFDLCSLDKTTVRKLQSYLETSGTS
PDI turbidity – inhibitors of human protein disulfide isomerase. P07237. actives 0.052% (n = 350,000). inhibition, % at 10 µM. AID 588391. PDI insulin aggregation turbidity, A650, 90 min;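 active = mean inhibition across replicates of 30% or more, whatever share of single replicates reach that level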
FGF22 binding – binders of recombinant human FGF22 by thermal shift | AID 651658 | activity (Tm shift, normalised), % at 9.99 µM | SYPRO orange fluorescence; percent of sucrose octasulfate shift, DMSO zero | Q9HCT0 | actives 1.5% (n = 340,000);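 active = mean Tm shift, scaled 0 neutral to 100 positive control, at about 1.3% or above, every replicate too, limit read from the data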
Numbers without * were called inactive; / = not tested or not shown; + = active, no number. An excerpt weighted towards active compounds, which were near 2.1% of everything screened.

SMILES | ARNT TACC3 PPI | FN deposition inh | ERp5 inh | AF4-AF9 inh | PDI turbidity | FGF22 binding
COc1ccc2c3c(n(C)c2c1)[C@@H](CO)NCC31CCN(Cc2cc(-c3ccccc3)on2)CC1 | / | 13 | 1 | 37* | / | /
COc1cc([N+](=O)[O-])c(C)cc1NC(=O)c1ccc(OC)c(OC)c1 | / | 0 | -2 | -1 | -2 | 43*
O=C(NCc1cccc(F)c1)[C@@H]1[C@@H](CO)[C@@H]2Cn3c(cccc3=O)[C@H]1N2C(=O)c1cnccn1 | + | / | 2 | -1 | / | 0
CCCn1cc(SCC(=O)NCc2ccco2)c2ccccc21 | -4 | / | / | / | 1 | /
O=C(COc1ccccc1)Nc1c(Cl)ccc2nsnc12 | 7 | -1 | -3 | 1 | 1 | 0
COc1cc(C)c(C(=O)Oc2cc(C)c(C(=O)O)c(O)c2C)c(O)c1C | -15 | / | 1 | 0 | / | 1.6*
OCCN(CCO)c1ncnc2c1sc1nc(N3CCOCC3)c3c(c12)CCCC3 | -2 | 18* | / | / | 6 | /
Fc1ccc(N2CCN(Cc3cnc(N4CCOCC4)s3)CC2)cc1 | -6 | / | -1 | 0 | 8 | 43*
CO[C@H]1CN(C)C(=O)c2ccc(NC(C)=O)cc2OC[C@H](C)N(Cc2ccccc2F)C[C@H]1C | 3 | -8 | -5 | 2 | / | 0
Cc1sc2cc3c(c(C(=O)c4ccccc4)[n+]2c1C)-c1cccc2cccc-3c12 | / | -2 | 2 | 25* | / | 0
Cc1cc(Cl)ccc1OC(C)C(=O)Nc1ccc(C(=O)Nc2ccccc2C(=O)O)cc1 (centres undefined) | 2 | / | -20 | -4 | -2 | 1.4*
C[C@@H]1CN([C@@H](C)CO)C(=O)c2cc(Br)cnc2O[C@H]1CN(C)Cc1ccccc1 | 5 | / | -8 | 0 | / | 0
Cc1ccccc1NC(=S)NC12CN3CN(CN(C3)C1)C2 | 2 | 1 | 0 | -6 | 0 | 44*
C[C@H](CO)N1C[C@H](C)[C@H](CN(C)Cc2ccc(Oc3ccccc3)cc2)Oc2ccc(NC(=O)CCCN(C)C)cc2C1=O | 22 | / | 1 | 18 | / | /
CCCC#Cc1ccc2c(c1)O[C@H](CN(C)C(=O)NC(C)C)[C@@H](C)CN([C@@H](C)CO)S2(=O)=O | 15 | 3 | -5 | 0 | / | 0
COc1cccc(CNC(=O)CSc2ccc(-c3ccco3)nn2)c1 | -4 | 13 | 2 | 0 | -2 | 0
CN1N=C(C(C)(C)C)CC1=O | 8 | 1 | -5 | -3 | / | 0
COc1ccc(NC(=O)Nc2ccc3c(c2)CC(=O)N([C@H](C)CO)C[C@H](C)[C@@H](CN(C)CC2CC2)O3)cc1 | 2 | / | 3 | 15 | / | 0
CCOC(=O)CC1C(=O)NCCN1Cc1cccs1 (centres undefined) | -8 | -10 | -4 | -1 | -7 | 43*
Cc1ccc(N2C(=O)CC(N(O)C3CC(=O)N(c4ccc(C)cc4)C3=O)C2=O)cc1 (centres undefined) | 5 | -2 | / | / | 1 | /
COc1ccc(NC(=O)N(C)C[C@H]2Oc3cc(-c4ccc(C)cc4)ccc3S(=O)(=O)N([C@H](C)CO)C[C@H]2C)cc1 | 4 | / | 3 | 1 | / | 1.7*
COc1ccc(NC(=O)CSc2nn3c(=O)c(C)nnc3s2)cc1 | 61* | / | -5 | -1 | -4 | 0
CCc1nc2ccc(C(=O)Nc3cc(-c4ccccc4)ccc3OC)cn2c1N(C)Cc1nccs1 | / | -13 | 1 | -13 | -9 | 43*
COc1ccc(NC(=O)N[C@H]2CC[C@H](CCn3cc(-c4ccccn4)nn3)O[C@H]2CO)cc1 | 41 | -6 | 3 | -1 | / | 0
CCOC(=O)C(=O)Cc1nc(OCc2ccccc2)cc(OCc2ccccc2)n1 | -5 | 2 | 3 | -5 | -13 | 43*
SMILES | ARNT TACC3 PPI | FN deposition inh | ERp5 inh | AF4-AF9 inh | PDI turbidity | FGF22 binding
CCOC(=O)C1Nc2ccccc2C2C(O)C(O)CC12 (centres undefined) | 34 | 0 | -3 | 26* | 1 | 0
CN(C)C(=O)C[C@H]1C[C@H]2c3cc(NS(C)(=O)=O)ccc3O[C@H]2[C@@H](CO)O1 | -2 | 1 | 33* | 0 | / | 0
CCN(CC)c1ccc(C(=O)O)cc1 | 0 | 12 | 0 | -1 | -7 | /
Cc1ccc(S(=O)(=O)N(C)C[C@@H]2Oc3ccc(NC(=O)Nc4ccc(C(F)(F)F)cc4)cc3C(=O)N([C@H](C)CO)C[C@H]2C)cc1 | 4 | / | 3 | -3 | / | 0
O=C(c1cc([N+](=O)[O-])cc([N+](=O)[O-])c1)N1CCCc2ccccc21 | -5 | -2 | 2 | 5 | -2 | 43*
Cc1ccc(-c2nc3[nH]c(=O)cc(NC(=O)c4cccs4)n3n2)cc1 | 30 | 7 | 0 | -7 | -2 | 0
O=c1[nH]cc(CN2CCOCC2)c(=O)[nH]1 | -5 | 0 | 12 | -7 | 1 | 43*
COc1ccc2c3c(n(C)c2c1)[C@H](CO)N(C(=O)CN1CCOCC1)CC31CN(C(=O)CC2CC2)C1 | / | / | 1 | 1 | / | 0
CC(=O)NC(CCc1ccc(Cl)c(Cl)c1)c1cccc(O)c(=O)c1 (centres undefined) | / | 10 | -4 | 30* | -3 | 0
Clc1nc(-c2ccccn2)nc2scc(-c3ccccc3)c12 | 60* | / | / | / | -1 | /
Cc1noc(C)c1S(=O)(=O)N(C)C[C@H]1OCCCC[C@H](C)Oc2ccc(NS(=O)(=O)c3ccc(Cl)cc3)cc2C(=O)N([C@H](C)CO)C[C@@H]1C | 8 | / | 7 | 0 | / | -1
CCc1nnc(NS(=O)(=O)c2ccc(NC(=O)c3ccccc3C)cc2)s1 | -4 | -4 | -2 | 6 | -1 | 43*
CCCNC(=O)N1C[C@@H]2[C@H](c3ccccc31)[C@@H](CO)N2C(=O)NCCC | -2 | / | 0 | 0 | / | -1
O=c1[nH][nH]c(-c2ccccc2)c1C=Nc1ccc(C(F)(F)F)cc1 | 5 | -12 | -1 | -6 | -12 | 44*
O=[N+]([O-])c1cc(CN2CCCCCC2)ccc1O | -8 | 2 | 3 | -1 | 1 | 0
COc1cc(CN(CC(C)C)S(=O)(=O)c2ccccc2Br)cc(OC)c1 | -2 | -33 | -2 | -2 | 14 | 43*
Cc1cc(C)cc(OCC(=O)Nc2ccccc2C(=O)N2CCOCC2)c1 | -5 | / | 1 | -1 | 37* | 0
C[C@@H]1CN([C@H](C)CO)C(=O)Cc2cc(NC(=O)C3CC3)ccc2O[C@@H]1CN(C)Cc1ccc(Cl)c(Cl)c1 | 15 | / | -7 | -3 | / | 0
O=C(Cn1nc(CNc2ccc(Br)cc2)[n+]2c1CCCCC2)c1ccc([N+](=O)[O-])cc1 | / | 1 | / | 28* | 2 | 0
CC(=O)N1[C@H](CO)[C@@H](c2ccccc2)C12CN(C(=O)c1cnccn1)C2 | / | / | 3 | 3 | / | 0
C[C@H](O)C#Cc1cnc2c(c1)C(=O)N([C@H](C)CO)C[C@@H](C)[C@@H](CN(C)CC1CCOCC1)O2 | -8 | -9 | 0 | -3 | / | 0
O=C(c1cnccn1)N1CC(=O)N2[C@@H](CO)[C@H](c3ccc(/C=C/c4ccccc4)cc3)[C@@H]2C1 | / | 1 | -1 | 5 | / | 0
CCC(=O)N1[C@H](CO)[C@H](c2ccc(C#CC3CCCCC3)cc2)[C@@H]1CNC(C)C | / | 4 | 4 | 8 | / | /
O=C(N/N=C/c1sc2ccccc2c1O)c1ccccc1 | 61* | / | / | / | 7 | /
